Data set [1] deals with Leishmania donovani. The data set can be described thus: Antileishmanial activity against Leishmania donovani MHOM/ET/67/L82 amastigotes assessed as growth inhibition incubated for 70 hrs by resazurin based inverted microscopic analysis. It counts as functional, organism-based. Particulars: Leishmania donovani, MHOM/ET/67/L82, 70 h. The method in brief:
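Axenic L. donovani amastigotes (MHOM/ET/67/L82); racemates tested unless stated; miltefosine as positive control. Some values come from a separate run and were rescaled by that run's relative miltefosine IC50.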

The subject of data set [2] is L6. In words: Cytotoxicity against rat L6 cells assessed as reduction in cell viability incubated for 70 hrs by resazurin staining based inverted microscopic analysis. Particulars: L6, 70 h. The method in brief: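 Rat L-6 skeletal myoblast line; racemates tested unless stated.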
A short description of data set [3]: Selectivity index, ratio of IC50 for cytotoxicity against rat L6 cells to IC50 for antileishmanial activity against Leishmania donovani MHOM/ET/67/L82 amastigotes. Conditions: read-out: Ratio IC50. It counts as toxicity, cell-based.

The text below walks through data of ChEMBL document CHEMBL4765412, “(±)-trans-2-phenyl-2,3-dihydrobenzofurans as leishmanicidal agents: Synthesis, in vitro evaluation and SAR analysis” (Eur J Med Chem, 2020).

pIC50: −log10 of the molar value.

With `C[C@H]1c2cc(/C=C/C(=O)O)ccc2O[C@@H]1c1ccc(O)cc1` (racemic), the pIC50 was 5.25 in data set [1] and 4.13 in data set [2]. Further, the selectivity ratio in data set [3] stood at 13.1.

As to `COc1cc([C@H]2Oc3ccc(Br)cc3[C@@H]2CO)c(Br)cc1O` (racemic), the pIC50 in data set [1] was 4.97; in data set [2], 4.39. Besides, the selectivity ratio in data set [3] was determined as 3.8.

For `COc1cc(Br)c([C@H]2Oc3ccc(Br)cc3[C@@H]2CO)cc1OC` (racemic), the pIC50 in data set [1] was 4.94; in data set [2], 4.68. For the same compound, the selectivity ratio in data set [3] stood at 1.8.

For `COc1cc([C@H]2Oc3ccc(Cl)cc3[C@@H]2C)cc(Cl)c1O` (racemic), the values for the pIC50 in data set [1] and in data set [2] were 4.87 and 4.19, respectively. The selectivity ratio in data set [3] is 4.8.

In the case of `COc1ccc([C@H]2Oc3ccc(/C=C/C(=O)OC(C)(C)C)cc3[C@@H]2CO)cc1OC` (racemic), the figures for the pIC50 in data set [1] and in data set [2] were 4.97 and 4.64, respectively. In addition, the selectivity ratio in data set [3] is 2.1.

For `COc1cc([C@H]2Oc3ccc(Br)cc3[C@@H]2CO)cc(Br)c1O` (racemic), the results for the pIC50 in data set [1] and in data set [2] were 4.92 and 4.34, respectively. Moreover, the selectivity ratio in data set [3] amounted to 3.8.

For `COc1cc([C@H]2Oc3ccc(Br)cc3[C@@H]2C)c(Br)cc1O` (racemic), the pIC50 in data set [1] is 4.82; in data set [2], 4.74. Further, the selectivity ratio in data set [3] was found to be 1.2.

As to `C[C@H]1c2cc(Br)ccc2O[C@@H]1c1ccc(O)cc1` (racemic), the pIC50 was 4.49 in data set [1] and 4.25 in data set [2]. Also, in data set [3], the selectivity ratio came to 1.7.

In the case of `CC(=O)Oc1ccc([C@H]2Oc3ccc(/C=C/C(=O)OC(C)(C)C)cc3[C@@H]2C(=O)OC(C)(C)C)cc1` (racemic), the values for the pIC50 in data set [1] and in data set [2] were 5.69 and 4.93, respectively. In addition, the selectivity ratio in data set [3] is 5.7.

Regarding `CC(C)(C)OC(=O)/C=C/c1ccc2c(c1)[C@H](CO)[C@@H](c1ccc(O)cc1)O2` (racemic), the figures for the pIC50 in data set [1] and in data set [2] were 4.77 and 4.47, respectively. Moreover, the selectivity ratio in data set [3] stood at 2.

In the case of `COc1cc([C@H]2Oc3ccccc3[C@@H]2C)cc(I)c1O` (racemic), the results for the pIC50 in data set [1] and in data set [2] were 4.87 and 4.33, respectively. Also, the selectivity ratio in data set [3] was 3.5.

In the case of `OC[C@H]1c2cc(Br)ccc2O[C@@H]1c1ccc(O)c(O)c1` (racemic), the pIC50 in data set [1] was 4.75; in data set [2], 5.41. For the same compound, the selectivity ratio in data set [3] turned out to be 0.2.

Regarding `COc1cc([C@H]2Oc3ccc(Cl)cc3[C@@H]2C)ccc1O` (racemic), the pIC50 in data set [1] is 4.79; in data set [2], 4.26. Besides, in data set [3], the selectivity ratio is 3.4.

Turning to `OC[C@H]1c2ccccc2O[C@@H]1c1ccc(O)c(Br)c1` (racemic), the pIC50 is 4.36 in data set [1] and 3.94 in data set [2]. Further, the selectivity ratio in data set [3] was 2.6.

`COc1ccc([C@H]2Oc3ccc(Br)cc3[C@@H]2C)cc1Br` (racemic): the figures for the pIC50 in data set [1] and in data set [2] were 4.53 and 4.40, respectively. Further, the selectivity ratio in data set [3] turned out to be 1.3.

As to `OC[C@H]1c2cc(Br)ccc2O[C@@H]1c1ccc(O)c(Br)c1` (racemic), the pIC50 in data set [1] was 4.66; in data set [2], 4.19. Besides, the selectivity ratio in data set [3] was found to be 3.

On to `COc1cc([C@H]2Oc3ccc(Br)cc3[C@@H]2C)cc(Br)c1O` (racemic), for which the negative logarithm of the IC50 (pIC50) was 4.76 in data set [1] and 4.35 in data set [2]. Also, the selectivity ratio in data set [3] was 2.6.

For the compound `COc1ccc([C@H]2Oc3ccc(/C=C/C(=O)OC(C)(C)C)cc3[C@@H]2C)cc1` (racemic), the values for the pIC50 in data set [1] and in data set [2] were 5.40 and 4.40, respectively. For the same compound, the selectivity ratio in data set [3] turned out to be 10.

Regarding `OC[C@H]1c2ccccc2O[C@@H]1c1cc(Br)c(O)c(Br)c1` (racemic), the values for the pIC50 in data set [1] and in data set [2] were 5.00 and 3.96, respectively. The selectivity ratio in data set [3] was 10.8.
